Source: ChEMBL document CHEMBL4052621, “Identification of new anti-inflammatory agents based on nitrosporeusine natural products of marine origin” (Eur J Med Chem, 2017)
Active and inactive are the calls of the source. The calls are words filed in the database; no cut-off is given here.

Columns and labels:
RAW264.7 [1] = assay: Antiinflammatory activity in mouse RAW264.7 cells assessed as inhibition of LPS-induced NO production after 24 hrs by Griess assay; type: functional, cell-based; conditions: for IC50: RAW264.7, 24 h
Procedure, shortened: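 LPS-stimulated RAW264.7 cells were co-treated with compound. Nitrite, a stable NO metabolite, was measured in culture medium with Griess reagent. IC50 (µM) was reported with a 95% confidence interval.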

RAW264.7 [2] = assay: Selectivity index, ratio IC50 for cytotoxicity against mouse RAW264.7 cells to IC50 for antiinflammatory activity in mouse RAW264.7 cells; type: functional
Procedure, shortened: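 Ratio A/B in RAW 264.7 cells. A is the cytotoxicity IC50 from the MTT assay. B is the IC50 for inhibiting NO production in LPS-stimulated cells, with nitrite in the culture medium measured by Griess reagent. Both IC50s are reported with 95% confidence intervals.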

RAW264.7 [3] = assay: Cytotoxicity against mouse RAW264.7 cells assessed as decrease in cell viability after 24 hrs by MTT assay; type: cell-based; conditions: RAW264.7, 24 h
Procedure, shortened: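 RAW264.7 macrophage viability after compound exposure was measured by MTT assay. IC50 (µM) was calculated and reported with a 95% confidence interval.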

Mus musculus [4] = assay: Antiinflammatory activity in BALB/c mouse assessed as inhibition of LPS-induced MCP-1 production at 10 mg/kg, ip pretreated for 3 days as single dose followed by LPS administration after 24 hrs by phycoerythrin staining based flow cytometry; type: functional, organism-based
Mus musculus [5] = assay: Antiinflammatory activity in BALB/c mouse assessed as inhibition of LPS-induced IL-12 production at 10 mg/kg, ip pretreated for 3 days as single dose followed by LPS administration after 24 hrs by phycoerythrin staining based flow cytometry; type: functional, organism-based
RAW264.7 [6] = assay: Antiinflammatory activity in mouse RAW264.7 cells assessed as inhibition of LPS-induced iNOS production at 50 uM after 24 hrs by Western blot analysis; type: functional, cell-based
Procedure, shortened: (§1)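 Protein was isolated from control, LPS, and LPS + compound (50 µM) RAW 264.7 cultures and immunoblotted. iNOS, COX-2 and phospho-NF-κB were quantified densitometrically against β-actin. Mean ± SD of 3 independent experiments, compared with LPS treatment.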

RAW264.7 [7] = assay: Antiinflammatory activity in mouse RAW264.7 cells assessed as inhibition of LPS-induced TNF-alpha production at 50 uM after 24 hrs by phycoerythrin staining based flow cytometry; type: functional, cell-based
Procedure, shortened: (§2)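 Cytokine bead array on protein extracts of RAW 264.7 cells treated with LPS plus compound at 50 µM. Read-outs were IL-12, IL-6, TNF-α, MCP-1 and IFN-γ, referenced to LPS-treated cells. Mean ± SD, n = 3 independent experiments.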

Mus musculus [8] = assay: Antiinflammatory activity in BALB/c mouse assessed as inhibition of LPS-induced TNF-alpha production at 10 mg/kg, ip pretreated for 3 days as single dose followed by LPS administration after 24 hrs by phycoerythrin staining based flow cytometry; type: functional, organism-based
RAW264.7 [9] = assay: Antiinflammatory activity in mouse RAW264.7 cells assessed as inhibition of LPS-induced IL-6 production at 50 uM after 24 hrs by phycoerythrin staining based flow cytometry; type: functional, cell-based; procedure, shortened: as §2
RAW264.7 [10] = assay: Antiinflammatory activity in mouse RAW264.7 cells assessed as inhibition of LPS-induced COX-2 production at 50 uM after 24 hrs by Western blot analysis; type: functional, cell-based; procedure, shortened: as §1
Mus musculus [11] = species on record: Mus musculus; assay: Inhibition of LPS-induced NFkappaB phosphorylation in mouse RAW264.7 cells at 50 uM after 24 hrs by Western blot analysis; type: cell-based; procedure, shortened: as §1
RAW264.7 [12] = assay: Antiinflammatory activity in mouse RAW264.7 cells assessed as inhibition of LPS-induced MCP-1 production at 50 uM after 24 hrs by phycoerythrin staining based flow cytometry; type: functional, cell-based; procedure, shortened: as §2
Mus musculus [13] = assay: Antiinflammatory activity in BALB/c mouse assessed as inhibition of LPS-induced […] production at 10 mg/kg, ip pretreated for 3 days as single dose followed by LPS administration after 24 hrs by phycoerythrin staining based flow cytometry; type: functional, organism-based
RAW264.7 [14] = assay: Antiinflammatory activity in mouse RAW264.7 cells assessed as inhibition of LPS-induced […] production at 50 uM after 24 hrs by phycoerythrin staining based flow cytometry; type: functional, cell-based; procedure, shortened: as §2
RAW264.7 [15] = assay: Antiinflammatory activity in mouse RAW264.7 cells assessed as inhibition of LPS-induced IL-12 production at 50 uM after 24 hrs by phycoerythrin staining based flow cytometry; type: functional, cell-based; procedure, shortened: as §2
RAW264.7 [16] = assay: Antiinflammatory activity in mouse RAW264.7 cells assessed as inhibition of LPS-induced ROS production after 24 hrs by CM-H2DCFDA dye based fluorescence assay; type: functional, cell-based
Procedure, shortened: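 Intracellular ROS was measured in LPS-treated RAW 264.7 cells exposed to compounds at several doses. The read-out was mean fluorescence intensity, compared with LPS-treated cells. Data are mean ± SD of three independent experiments.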

Mus musculus [17] = assay: Antiinflammatory activity in BALB/c mouse assessed as inhibition of LPS-induced IL-6 production at 10 mg/kg, ip pretreated for 3 days as single dose followed by LPS administration after 24 hrs by phycoerythrin staining based flow cytometry; type: functional, organism-based
[18] = Antiviral activity against Influenza A virus A/WSN/33(H1N1) infected in MDCK cells at 50 uM preincubated for 15 mins measured after 1.5 days by CellTiter-Glo assay relative to control; type: functional, Influenza A virus (A/WSN/1933(H1N1))
[19] = Antiviral activity against Influenza A virus A/WSN/33(H1N1) infected in MDCK cells preincubated for 1 hr followed by compound wash measured after 48 hrs by plaque reduction assay; type: functional, cell-based, Influenza A virus (A/WSN/1933(H1N1))

| SMILES | IC50 (RAW264.7 [1]) [µM] | Ratio IC50 (RAW264.7 [2]) | IC50 (RAW264.7 [3]) [µM] | further results |
| --- | --- | --- | --- | --- |
| O=C(S[C@]12CC[C@@H](O)[C@H]1C(=O)NC2=O)c1ccc(O)cc1 | 42 | 14.67 | 616 |  |
| CC(=O)SC1CC[C@]2(SC(C)=O)C(=O)NC(=O)[C@H]12 (stereo not given in full) | 19.8 | 505.4343 | 10000 | inhibition (Mus musculus [4]): Active; inhibition (Mus musculus [5]): Active; inhibition (RAW264.7 [6]): Active; inhibition (RAW264.7 [7]): Active; inhibition (Mus musculus [8]): Active; inhibition (RAW264.7 [9]): Active; inhibition (RAW264.7 [10]): Active; inhibition (Mus musculus [11]): Active; inhibition (RAW264.7 [12]): Active; inhibition (Mus musculus [13]): Active; inhibition (RAW264.7 [14]): Active; inhibition (RAW264.7 [15]): Active; inhibition (RAW264.7 [16]): Dose-dependent effect; inhibition (Mus musculus [17]): Active |
| CC(=O)S[C@]12CC[C@H](O)[C@H]1C(=O)NC2=O (relative stereo) | 833 | 1.029 | 857 |  |
| O=C(Cc1ccccc1)SC1CC[C@]2(SC(=O)Cc3ccccc3)C(=O)NC(=O)[C@H]12 (stereo not given in full) | 57.5 | 12.36 | 711 |  |
| CC(=O)O[C@@H]1CC[C@@]2(SC(=O)c3ccc(F)cc3)C(=O)NC(=O)[C@@H]12 |  |  |  | inhibition (RAW264.7 [1]): Active |
| CCOC(=O)C1=C[C@@H](OC(CC)CC)[C@H](NC(C)=O)[C@@H](N)C1.O=P(O)(O)O [OSELTAMIVIR PHOSPHATE] |  |  |  | Activity [18]: 54%; EC50 [19]: 67 µM |
| O=C(Cc1ccccc1)SC12CCC=C1C(=O)NC2=O (stereo not given) | 30.6 | 3.042 | 93.1 |  |
| CC(=O)S[C@@]12CC[C@H](O)[C@@H]1C(=O)NC2=O (relative stereo) | 148 | 3.7762 | 558 |  |
| O=C1NC(=O)C2=C1CCC2SC(=O)c1cccs1 (stereo not given) | 65 | 0.4108 | 26.7 |  |
| O=C(S[C@]12CC[C@H](O)[C@H]1C(=O)NC2=O)c1cccs1 (relative stereo) | 36.6 | 297.0519 | 10900 | inhibition (Mus musculus [4]): Active; inhibition (Mus musculus [5]): Active; inhibition (RAW264.7 [6]): Active; inhibition (RAW264.7 [7]): Active; inhibition (Mus musculus [8]): Active; inhibition (RAW264.7 [9]): Active; inhibition (RAW264.7 [10]): Active; inhibition (Mus musculus [11]): Active; inhibition (RAW264.7 [12]): Active; inhibition (Mus musculus [13]): Active; inhibition (RAW264.7 [14]): Active; inhibition (RAW264.7 [15]): Active; inhibition (RAW264.7 [16]): Dose-dependent effect; inhibition (Mus musculus [17]): Active |
| O=C(S[C@@]12CC[C@H](O)[C@@H]1C(=O)NC2=O)c1ccccc1 (relative stereo) | 72.4 | 6.622 | 479 |  |
| CC(=O)S[C@]12CCC[C@H]1C(=O)NC2=O (relative stereo) | 59.2 | 11.39 | 674 |  |
| O=C(S[C@]12CCC[C@H]1C(=O)NC2=O)c1ccccc1Cl (relative stereo) | 59.8 | 13.95 | 834 |  |
| O=C(S[C@@]12CC[C@H](O)[C@@H]1C(=O)NC2=O)c1ccc(O)cc1 | 71.8 | 14.14 | 1020 | Activity [18]: 18.6% |
| O=C(S[C@]12CCC[C@H]1C(=O)NC2=O)c1ccc(F)cc1 (relative stereo) | 390 | 0.9841 | 384 |  |
| O=C(S[C@]12CC[C@H](O)[C@H]1C(=O)NC2=O)c1ccc(F)cc1 (relative stereo) | 318 | 1.49 | 474 |  |
| CC(=O)O[C@@H]1CC[C@]2(SC(=O)c3ccc(F)cc3)C(=O)NC(=O)[C@H]12 |  |  |  | inhibition (RAW264.7 [1]): Active |
| CC(=O)O[C@H]1CC[C@]2(SC(=O)c3ccc(F)cc3)C(=O)NC(=O)[C@H]12 |  |  |  | inhibition (RAW264.7 [1]): Active |

| SMILES | IC50 (RAW264.7 [1]) [µM] | Ratio IC50 (RAW264.7 [2]) | IC50 (RAW264.7 [3]) [µM] | further results |
| --- | --- | --- | --- | --- |
| O=C(S[C@]12CC[C@H](O)[C@H]1C(=O)NC2=O)c1ccccc1 (relative stereo) | 65.2 | 261.7025 | 17100 |  |
| O=C(Cc1ccccc1)S[C@]12CC[C@H](O)[C@H]1C(=O)NC2=O (relative stereo) | 143 | 5.418 | 774 |  |
| O=C(Cc1ccccc1)S[C@]12CCC[C@H]1C(=O)NC2=O (relative stereo) | 56.9 | 7.48 | 426 |  |
| CC(=O)O[C@H]1CCC2=C1C(=O)NC2=O | 867 | 0.1477 | 128 |  |
| O=C1NC(=O)C2=C1CC[C@@H]2O | 95.9 | 2.26 | 217 |  |
| CC(=O)OC1CC[C@]2(SC(=O)c3ccc(F)cc3)C(=O)NC(=O)[C@H]12 (stereo not given in full) | 34.3 | 353.8076 | 12100 | inhibition (Mus musculus [4]): Active; inhibition (Mus musculus [5]): Active; inhibition (RAW264.7 [6]): Active; inhibition (RAW264.7 [7]): Active; inhibition (Mus musculus [8]): Active; inhibition (RAW264.7 [9]): Active; inhibition (RAW264.7 [10]): Active; inhibition (Mus musculus [11]): Active; inhibition (RAW264.7 [12]): Active; inhibition (Mus musculus [13]): Active; inhibition (RAW264.7 [14]): Active; inhibition (RAW264.7 [15]): Active; inhibition (RAW264.7 [16]): Dose-dependent effect; inhibition (Mus musculus [17]): Active |
| O=C(S[C@]12CC[C@H](O)[C@H]1C(=O)NC2=O)c1ccccc1Cl (relative stereo) | 178 | 4.022 | 717 |  |
| O=C(SC12CCC(O)C1C(=O)NC2=O)c1ccc(O)cc1 (racemic) | 225 | 1.925 | 434 |  |
| O=C(Cc1ccccc1)S[C@@]12CC[C@H](O)[C@@H]1C(=O)NC2=O (relative stereo) | 132 | 6.322 | 834 |  |
| O=C(S[C@@]12CC[C@H](O)[C@@H]1C(=O)NC2=O)c1ccccc1Cl (relative stereo) |  | 5.245 | 668 |  |
| O=C(SC1CC[C@]2(SC(=O)c3ccc(F)cc3)C(=O)NC(=O)[C@H]12)c1ccc(F)cc1 (stereo not given in full) | 98.3 | 2.142 | 211 |  |
| CC(=O)SC12CCC=C1C(=O)NC2=O (stereo not given) | 20.5 | 9 | 184 |  |
| CC(=O)OC1CC[C@]2(SC(=O)Cc3ccccc3)C(=O)NC(=O)[C@H]12 (stereo not given in full) | 68.2 | 23.57 | 1610 |  |
| CC(=O)OC1CC[C@]2(SC(=O)c3ccccc3)C(=O)NC(=O)[C@H]12 (stereo not given in full) | 64.3 | 29.74 | 1910 |  |
| O=C(S[C@@]12CC[C@@H](O)[C@@H]1C(=O)NC2=O)c1ccc(O)cc1 | 127 | 22.99 | 2910 |  |
| O=C1NC(=O)C2=C1CC[C@H]2O | 121 | 2.631 | 319 |  |
| CC(=O)OC1CC[C@]2(SC(=O)c3ccccc3Cl)C(=O)NC(=O)[C@H]12 (stereo not given in full) | 101 | 89.51 | 9080 |  |
